Data reported in ChEMBL document CHEMBL1212734, “In vitro pharmacodynamics of levofloxacin and other aerosolized antibiotics under multiple conditions relevant to chronic pulmonary infection in cystic fibrosis” (2010).
≈ marks a conversion by molar mass, not a printed value.

What was measured:
Assay type in all cases: functional
[1] = test system: Pseudomonas aeruginosa; test: Antibacterial activity against Pseudomonas aeruginosa ATCC 27853 assessed as time required for reduction of bacterial load to 3 log CFU/ml at 2 mg/ml up to 48 hrs by time-kill assay
[2] = test system: Pseudomonas aeruginosa; test: Antibacterial activity against Pseudomonas aeruginosa PA880 assessed as time required for reduction of bacterial load to 3 log CFU/ml at 0.6 mg/ml up to 48 hrs by time-kill assay
Outline: (§1)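 Overnight cultures were diluted and grown at 37°C to OD600 ≈0.3, then set at 5 × 10^5–1 × 10^6 CFU/ml in 10 ml CAMHB. Drug was added at 0.2, 0.6 or 2.0 mg/ml, and cultures were shaken at 37°C. Samples taken at 0, 0.5, 1, 2, 4, 8 and 24 h were washed twice in CAMHB, diluted in saline and plated on Mueller-Hinton agar. Plates were incubated up to 48 h before colony counting.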

[3] = test system: Pseudomonas aeruginosa; test: Antibacterial activity against Pseudomonas aeruginosa PA861 assessed as time required for reduction of bacterial load to 3 log CFU/ml at 0.2 mg/ml up to 48 hrs by time-kill assay; outline: as §1
[4] = test system: Pseudomonas aeruginosa; test: Antibacterial activity against Pseudomonas aeruginosa PA5020 assessed as time required for reduction of bacterial load to 3 log CFU/ml at 2 mg/ml up to 48 hrs by time-kill assay; outline: as §1
[5] = test system: Pseudomonas aeruginosa; test: Antibacterial activity against Pseudomonas aeruginosa PA899 assessed as time required for reduction of bacterial load to 3 log CFU/ml at 2 mg/ml up to 48 hrs by time-kill assay; outline: as §1
[6] = test system: Pseudomonas aeruginosa; test: Antibacterial activity against Pseudomonas aeruginosa PA876 by broth dilution method
Outline: (§2)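 Broth microdilution MIC per CLSI reference method; twofold serial dilutions in cation-adjusted Mueller-Hinton broth. […] Endpoint read by OD600 and confirmed visually.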

[7] = test system: Pseudomonas aeruginosa; test: Antibacterial activity against Pseudomonas aeruginosa PA5043 assessed as time required for reduction of bacterial load to 3 log CFU/ml at 0.2 mg/ml up to 48 hrs by time-kill assay; outline: as §1
[8] = test system: Stenotrophomonas maltophilia; test: Antibacterial activity against Stenotrophomonas maltophilia by broth dilution method
[9] = test system: Pseudomonas aeruginosa; test: Antibacterial activity against Pseudomonas aeruginosa PA876 assessed as time required for reduction of bacterial load to 3 log CFU/ml at 0.6 mg/ml up to 48 hrs by time-kill assay; outline: as §1
[10] = test system: Pseudomonas aeruginosa; test: Antibacterial activity against Pseudomonas aeruginosa PA1054 assessed as time required for reduction of bacterial load to 3 log CFU/ml at 0.6 mg/ml up to 48 hrs by time-kill assay; outline: as §1
[11] = test system: Pseudomonas aeruginosa; test: Antibacterial activity against Pseudomonas aeruginosa PA1022 assessed as time required for reduction of bacterial load to 3 log CFU/ml at 0.2 mg/ml up to 48 hrs by time-kill assay; outline: as §1
[12] = test system: Pseudomonas aeruginosa; test: Antibacterial activity against Pseudomonas aeruginosa PA1054 by broth dilution method; outline: as §2
[13] = test system: Pseudomonas aeruginosa; test: Antibacterial activity against Pseudomonas aeruginosa PA1022 assessed as time required for reduction of bacterial load to 3 log CFU/ml at 0.6 mg/ml up to 48 hrs by time-kill assay; outline: as §1
[14] = test system: Pseudomonas aeruginosa; test: Antibacterial activity against Pseudomonas aeruginosa PA5043 assessed as time required for reduction of bacterial load to 3 log CFU/ml at 2 mg/ml up to 48 hrs by time-kill assay; outline: as §1
[15] = test system: Pseudomonas aeruginosa; test: Antibacterial activity against Pseudomonas aeruginosa PA5026 assessed as time required for reduction of bacterial load to 3 log CFU/ml at 0.6 mg/ml up to 48 hrs by time-kill assay; outline: as §1
[16] = test system: Pseudomonas aeruginosa; test: Antibacterial activity against Pseudomonas aeruginosa PA1036 assessed as time required for reduction of bacterial load to 3 log CFU/ml at 0.6 mg/ml up to 48 hrs by time-kill assay; outline: as §1
[17] = test system: Pseudomonas aeruginosa; test: Antibacterial activity against Pseudomonas aeruginosa PA5020 assessed as time required for reduction of bacterial load to 3 log CFU/ml at 0.2 mg/ml up to 48 hrs by time-kill assay; outline: as §1
[18] = test system: Pseudomonas aeruginosa; test: Antibacterial activity against Pseudomonas aeruginosa PA861 by broth dilution method; outline: as §2
[19] = test system: Staphylococcus aureus; test: Antibacterial activity against methicillin-resistant Staphylococcus aureus by broth dilution method; outline: as §2
[20] = test system: Pseudomonas aeruginosa; test: Antibacterial activity against Pseudomonas aeruginosa PA881 by broth dilution method; outline: as §2
[21] = test system: Pseudomonas aeruginosa; test: Antibacterial activity against Pseudomonas aeruginosa PA899 assessed as time required for reduction of bacterial load to 3 log CFU/ml at 0.2 mg/ml up to 48 hrs by time-kill assay; outline: as §1
[22] = test system: Pseudomonas aeruginosa; test: Antibacterial activity against Pseudomonas aeruginosa PA881 assessed as time required for reduction of bacterial load to 3 log CFU/ml at 2 mg/ml up to 48 hrs by time-kill assay; outline: as §1
[23] = test system: Pseudomonas aeruginosa; test: Antibacterial activity against Pseudomonas aeruginosa PA5063 by broth dilution method; outline: as §2
[24] = test system: Pseudomonas aeruginosa; test: Antibacterial activity against Pseudomonas aeruginosa PA1042 assessed as inhibition of biofilm formation by microtiter plate reader assay
Outline: (§3)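 Biofilms of cystic fibrosis P. aeruginosa isolates were grown and tested by a previously described method. The endpoint was the biofilm inhibitory concentration, the drug level that prevents biofilm cell growth, compared against planktonic broth-microdilution MICs.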

[25] = test system: Pseudomonas aeruginosa; test: Antibacterial activity against Pseudomonas aeruginosa PA1036 assessed as time required for reduction of bacterial load to 3 log CFU/ml at 0.2 mg/ml up to 48 hrs by time-kill assay; outline: as §1
[26] = test system: Pseudomonas aeruginosa; test: Antibacterial activity against Pseudomonas aeruginosa PA1054 assessed as inhibition of biofilm formation by microtiter plate reader assay; conditions: for MIC: Pseudomonas aeruginosa, PA1054; outline: as §3
[27] = test system: Pseudomonas aeruginosa; test: Antibacterial activity against Pseudomonas aeruginosa PA876 assessed as time required for reduction of bacterial load to 3 log CFU/ml at 0.2 mg/ml up to 48 hrs by time-kill assay; outline: as §1
[28] = test system: Staphylococcus aureus; test: Antibacterial activity against methicillin-sensitive Staphylococcus aureus by broth dilution method
[29] = test system: Pseudomonas aeruginosa; test: Antibacterial activity against Pseudomonas aeruginosa PA876 assessed as time required for reduction of bacterial load to 3 log CFU/ml at 2 mg/ml up to 48 hrs by time-kill assay; outline: as §1
[30] = test system: Pseudomonas aeruginosa; test: Antibacterial activity against Pseudomonas aeruginosa PA5043 assessed as inhibition of biofilm formation by microtiter plate reader assay; outline: as §3
[31] = test system: Pseudomonas aeruginosa; test: Antibacterial activity against Pseudomonas aeruginosa ATCC 27853 assessed as inhibition of biofilm formation by microtiter plate reader assay
[32] = test system: Pseudomonas aeruginosa; test: Antibacterial activity against Pseudomonas aeruginosa PA5020 assessed as time required for reduction of bacterial load to 3 log CFU/ml at 0.6 mg/ml up to 48 hrs by time-kill assay; outline: as §1
[33] = test system: Pseudomonas aeruginosa; test: Antibacterial activity against Pseudomonas aeruginosa PA899 assessed as time required for reduction of bacterial load to 3 log CFU/ml at 0.6 mg/ml up to 48 hrs by time-kill assay; outline: as §1
[34] = test system: Pseudomonas aeruginosa; test: Antibacterial activity against Pseudomonas aeruginosa PA861 assessed as time required for reduction of bacterial load to 3 log CFU/ml at 0.6 mg/ml up to 48 hrs by time-kill assay; outline: as §1
[35] = test system: Pseudomonas aeruginosa; test: Antibacterial activity against Pseudomonas aeruginosa PA5026 by broth dilution method; outline: as §2

SMILES	Time [1]	Time [2]	Time [3]	Time [4] [h]	Time [5]	MIC90 [6] [µg/mL]	Time [7]	MIC50 [8] [µg/mL]	MIC90 [8] [µg/mL]	Time [9]	Time [10]	Time [11]	MIC [12] [µg/mL]	Time [13]	Time [14]	Time [15]	Time [16]	Time [17] [h]	MIC [18] [µg/mL]	MIC50 [19] [µg/mL]	also measured
C[C@H]1[C@H](NC(=O)/C(=N\OC(C)(C)C(=O)O)c2csc(N)n2)C(=O)N1S(=O)(=O)O [AZTREONAM]	24 h	4 h	>24 h	24	24 h	> 128	8 h	> 128	> 128	>24 h	24 h	>24 h	8 (≈ 18.4 µM)	>24 h	2 h	>24 h	24 h	>24	128 (≈ 294 µM)	> 512	MIC90 [19]: > 512 µg/mL; MIC50 [20]: 2 µg/mL (≈ 4.59 µM); Time [21]: >24 h; Time [22]: 8 h; MIC [23]: 8 µg/mL (≈ 18.4 µM); BBC [24]: >8 µg/mL; Time [25]: >24 h; BBC [26]: >64 µg/mL; MIC [26]: 4 µg/mL (≈ 9.19 µM); Time [27]: >24 h; MIC50 [28]: > 128 µg/mL; MIC90 [28]: > 128 µg/mL; Time [29]: >24 h; BBC [30]: >64 µg/mL; BBC [31]: >256 µg/mL; Time [32]: >24 h; Time [33]: 24 h; Time [34]: >24 h; MIC [35]: > 128 µg/mL
C[C@H]1COc2c(N3CCN(C)CC3)c(F)cc3c(=O)c(C(=O)O)cn1c23.C[C@H]1COc2c(N3CCN(C)CC3)c(F)cc3c(=O)c(C(=O)O)cn1c23.O [LEVOFLOXACIN]	<=0.5 hr	<=0.5 hr	<=0.5 hr	2	<=0.5 hr	8	<=0.5 hr	2	8	<=0.5 hr	<=0.5 hr	<=0.5 hr	0.5	<=0.5 hr	<=0.5 hr	<=0.5 hr	<=0.5 hr	4	32	4	MIC90 [19]: 32 µg/mL; MIC50 [20]: 4 µg/mL; Time [21]: <=0.5 hr; Time [22]: <=0.5 hr; MIC [23]: 0.5 µg/mL; BBC [24]: 1 µg/mL; Time [25]: <=0.5 hr; BBC [26]: 1 µg/mL; Time [27]: <=0.5 hr; MIC50 [28]: 0.125 µg/mL; MIC90 [28]: 0.25 µg/mL; Time [29]: <=0.5 hr; BBC [30]: 1 µg/mL; BBC [31]: 2 µg/mL; Time [32]: 4 h; Time [33]: <=0.5 hr; Time [34]: <=0.5 hr; MIC [35]: 8 µg/mL
NC[C@H]1O[C@H](O[C@H]2[C@H](O)[C@@H](O[C@H]3O[C@H](CO)[C@@H](O)[C@H](N)[C@H]3O)[C@H](N)C[C@@H]2N)[C@H](N)C[C@@H]1O [TOBRAMYCIN]	<=0.5 hr	<=0.5 hr	8 h	2	<=0.5 hr	32 (≈ 68.4 µM)	2 h	> 32	> 32	4 h	<=0.5 hr	4 h	0.25 (≈ 0.535 µM)	4 h	1 h	1 h	<=0.5 hr	4	16 (≈ 34.2 µM)	128 (≈ 274 µM)	MIC90 [19]: > 128 µg/mL; MIC50 [20]: 2 µg/mL (≈ 4.28 µM); Time [21]: <=0.5 hr; Time [22]: <=0.5 hr; MIC [23]: 0.25 µg/mL (≈ 0.535 µM); BBC [24]: 1 µg/mL; Time [25]: <=0.5 hr; BBC [26]: 1 µg/mL; MIC [26]: 1 µg/mL (≈ 2.14 µM); Time [27]: 4 h; MIC50 [28]: 0.125 µg/mL (≈ 0.267 µM); MIC90 [28]: 32 µg/mL (≈ 68.4 µM); Time [29]: 4 h; BBC [30]: 8 µg/mL; BBC [31]: 1 µg/mL; Time [32]: 2 h; Time [33]: <=0.5 hr; Time [34]: 8 h; MIC [35]: 32 µg/mL (≈ 68.4 µM)
